Measured values as given in ChEMBL document CHEMBL1138962, “Exploration of a new type of antimalarial compounds based on febrifugine” (J Med Chem, 2006).
≈ marks a conversion by molar mass, not a printed value.

Tests used:
[1] = system: Plasmodium falciparum; experiment: Antimalarial activity against chloroquine-sensitive Plasmodium falciparum FCR3 by pLDH reporter assay; type: functional, organism-based
Outline: (§1)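 P. falciparum cultured in human A+ erythrocytes in RPMI-1640 (25 mM HEPES, hypoxanthine, gentamicin) with 10% human plasma, 37 °C, 93% N2/4% CO2/3% O2. Asynchronous parasites at 2.0% hematocrit, 0.5% parasitaemia. Compound added in water or 5% DMSO, 72 h at 37 °C. pLDH read-out: Malstat, then NBT/PES, formazan at 650 nm. EC50 from dose-response curve.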

[2] = system: Plasmodium falciparum; experiment: Antimalarial activity against chloroquine-resistant Plasmodium falciparum K1 by pLDH reporter assay; type: functional, organism-based; outline: as §1
[3] = system: L929; experiment: Cytotoxicity against mouse L929 cells by MTT assay; type: functional, cell-based
Outline: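 MTT assay in mouse L929 cells (1.8 × 10⁴ cells/well) in RPMI-1640 with 10% FBS. Compound added in distilled water or 10% DMSO (added solution), then 48 h at 37 °C, 5% CO₂. MTT 4 h, formazan dissolved in DMSO, absorbance read at 570 and 655 nm. EC50 from dose-response curve.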

[4] = Therapeutic index; LD50 for ICR mice (Mus musculus)/ED50 against Plasmodium berghei NK65; settings: read-out: Ratio LD50/ED50
Outline: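 Index is mouse LD50 (oral acute toxicity) divided by oral ED50 against P. berghei in mice. For ED50, a 4-day suppressive test was used. Male ICR mice (18-20 g) were inoculated iv with 10⁶ parasitized RBC. Compound was given po in 5% gum arabic 2 h post-infection, then once daily on days 1-3. Parasitaemia was read from tail-blood thin films on day 4.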

[5] = system: L929; experiment: Selectivity for L929 cells over Plasmodium falciparum FCR3 as EC50 ratio; type: functional
Outline: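 Ratio of L929 EC50 to P. falciparum FCR-3 EC50. L929 EC50 by 48 h MTT assay. FCR-3 EC50 by pLDH assay: asynchronous parasites in human erythrocytes (2.0% hematocrit, 0.5% parasitaemia), RPMI with 10% human plasma. Incubated 72 h at 37 °C under 93% N₂/4% CO₂/3% O₂. Malstat/NBT-PES read-out at 650 nm; EC50 from dose-response curves.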

[6] = system: Plasmodium berghei; experiment: Antimalarial activity against Plasmodium berghei NK65 infected ICR mice (Mus musculus) peroral dose; type: functional
Outline: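 P. berghei NK65 4-day suppressive test. Male ICR mice (18-20 g) infected i.v. with 10⁶ parasitized red cells. Compounds suspended in 5% gum arabic, given orally 2 h post-infection (Day 0), then once daily Days 1-3. Day 4 tail-vein blood, parasitaemia from thin blood films; ED50 from dose-response curve.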

[7] = Toxicity in po dosed ICR mouse; type: organism-based; settings: in vivo
Outline: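 Acute toxicity in mice, compound given orally. LD50 determined.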

| SMILES | EC50 [1] | EC50 [2] | EC50 [3] | selectivity ratio [4] | Ratio EC50 [5] | ED50 ([6]; Plasmodium berghei, NK65, po) | LD50 [7] | ED50 [6] |
| --- | --- | --- | --- | --- | --- | --- | --- | --- |
| O=C(C[C@H]1NCCC[C@@H]1O)Nc1nc(O)c2ccccc2n1 | > 1 µg/mL | > 1 µg/mL | > 100 µg/mL | – | – | – | – | – |
| O=C(CN1CCCC(O)C1)Cn1cnc2ccccc2c1=O (stereo not drawn) | > 1 µg/mL | > 1 µg/mL | > 100 µg/mL | – | – | – | – | – |
| O=C(COC1CCCNC1)Cn1cnc2ccccc2c1=O (stereo not drawn) | > 1 µg/mL | > 1 µg/mL | > 100 µg/mL | – | – | – | – | – |
| O=c1c2ccccc2ncn1CCC[C@H]1NCCC[C@@H]1O | 0.0225 µg/mL (≈ 0.0783 µM) | 0.0236 µg/mL (≈ 0.0821 µM) | 4.45 µg/mL (≈ 15.5 µM) | > 14 | 198 | 22.5 mg/kg | > 320 mg/kg | – |
| O=c1c2ccccc2ncn1CCCC[C@H]1NCCC[C@@H]1O | > 1 µg/mL | > 1 µg/mL | > 100 µg/mL | – | – | – | – | – |
| O=c1c2ccccc2ncn1CC[C@H]1NCCC[C@@H]1O | > 1 µg/mL | > 1 µg/mL | > 100 µg/mL | – | – | – | – | – |
| CC[C@H](O)[C@@H](CC(=O)Cn1cnc2ccccc2c1=O)NC | > 1 µg/mL | > 1 µg/mL | 6.44 µg/mL (≈ 21.2 µM) | – | <6.44 | – | – | – |
| O=C(C[C@H]1NCCC[C@@H]1O)Cn1cnc2ccsc2c1=O (relative stereo) | 0.00306 µg/mL (≈ 0.00996 µM) | 0.00319 µg/mL (≈ 0.0104 µM) | 0.563 µg/mL (≈ 1.83 µM) | 30 | 184 | – | 88 mg/kg | 2.95 mg/kg |
| Cc1nc2ccccc2c(=O)n1CC(=O)C[C@H]1NCCC[C@@H]1O (relative stereo) | 0.116 µg/mL (≈ 0.368 µM) | 0.19 µg/mL (≈ 0.602 µM) | 15.6 µg/mL (≈ 49.5 µM) | – | 134 | – | – | – |
| O=C(C[C@H]1NCCC[C@@H]1O)Cn1nnc2ccccc2c1=O (relative stereo) | 0.154 µg/mL (≈ 0.509 µM) | – | 16.4 µg/mL (≈ 54.2 µM) | – | 106 | – | – | – |
| O=C(C[C@H]1NCCC[C@@H]1O)Cn1ccc(=O)c2ccccc21 (relative stereo) | > 1 µg/mL | > 1 µg/mL | > 100 µg/mL | – | – | – | – | – |
| O=C(C[C@H]1NCCC[C@@H]1O)Cn1cnc2ncnc-2c1O (relative stereo) | 0.506 µg/mL (≈ 1.74 µM) | 0.943 µg/mL (≈ 3.24 µM) | > 100 µg/mL | – | >198 | – | – | – |
| O=C(C[C@H]1NCCC[C@@H]1O)Cn1cnc2ccc(F)cc2c1=O (relative stereo) | 0.00073 µg/mL (≈ 0.00229 µM) | 0.000916 µg/mL (≈ 0.00287 µM) | 0.079 µg/mL (≈ 0.247 µM) | – | 108 | – | < 2.5 mg/kg | – |
| O=C(C[C@@H]1NCCC[C@H]1O)Cn1cnc2ccccc2c1=O (single isomer, unassigned) [FEBRIFUGINE] | 0.00142 µg/mL (≈ 0.00471 µM) | 0.0014 µg/mL (≈ 0.00465 µM) | 0.167 µg/mL (≈ 0.554 µM) | 17 | 118 | 0.41 mg/kg | 7.1 mg/kg | – |
| C[C@@H]1CC[C@H]2[C@@H](C)C(=O)O[C@@H]3O[C@@]4(C)CC[C@@H]1[C@]32OO4 [ARTEMISININ] | 0.0179 µg/mL (≈ 0.0634 µM) | 0.0117 µg/mL (≈ 0.0414 µM) | > 100 µg/mL | – | >5590 | – | – | – |
| CCN(CC)CCCC(C)Nc1ccnc2cc(Cl)ccc12 (stereo not drawn) [CHLOROQUINE] | 0.0475 µg/mL (≈ 0.148 µM) | 0.375 µg/mL (≈ 1.17 µM) | 18.6 µg/mL (≈ 58.1 µM) | – | 392 | 1.53 mg/kg | – | – |
